Data set [1] concerns the target Nuclear receptor subfamily 5 group A member 2 (Homo sapiens) (UniProt O00482).
For data set [2], the target named is T1, Steroidogenic factor 1 (Homo sapiens, UniProt Q13285). As to the kind of experiment: Agonist activity at human SF-1 assessed as DAX1 1-23 peptide recruitment by TR-FRET assay relative to control.
A short description of data set [3]: Solubility of the compound. It is filed as physicochemical.
Data set [4] concerns the target T1, Steroidogenic factor 1. Nature of the data set: Agonist activity at human SF-1 assessed as DAX1 1-23 peptide recruitment by TR-FRET assay relative to control.
In data set [5] the target is T1, Steroidogenic factor 1. Nature of the data set: Agonist activity at human SF-1 assessed as DAX1 1-23 peptide recruitment by TR-FRET assay. It is filed as functional. In short, it runs like this: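 Biotinylated, bacterially expressed human SF-1 LBD was bound to APC-streptavidin. Biotinylated DAX-1 peptide (aa 1–23) was bound to europium-streptavidin. Receptor and peptide were incubated with test compound, typically at 11 concentrations from 1 nm to 10 µM. Recruitment was read by TR-FRET as the 671/618 nm fluorescence ratio, and pEC50 was calculated from the dose–response curve.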

Data set [6] deals with NCI-H295RR. As to the kind of experiment: Inhibition of doxycycline induced proliferation in human NCI-H295RR cells. The data set is classed as functional, cell-based.
Data set [7] has as its target Steroidogenic factor 1 (Mus musculus) (UniProt P33242). As to the kind of experiment: Agonist activity at mouse SF-1 expressed in HEK293 cells assessed as increase in SHP mRNA levels at 10 uM after 24 hrs by RT-qPCR method. It is filed as functional, cell-based. In short, it runs like this:
(§1)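 HEK293 cells stably carrying Tet-inducible, 3XFlag-tagged mouse SF-1 were induced with 100 ng/mL Tet, and compound in DMSO was added 16 h later. Cells were treated at 10 µM for 24 h. Transcript levels were measured by RT-qPCR and expressed relative to DMSO vehicle.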

Data set [8] has the same target. As to the kind of experiment: Displacement of dipalmitoyl phosphatidylinositol 4,5-bisphosphate from mouse SF-1 ligand binding domain at 100 uM after 16 hrs with Coomassie blue staining by PAGE method.
The target in data set [9] is T1, Steroidogenic factor 1. Nature of the data set: Inverse agonist activity at SF-1. It is filed as functional.
Data set [10] has as its target Steroidogenic factor 1 (Mus musculus) (UniProt P33242). Nature of the data set: Agonist activity at mouse SF-1 expressed in HEK293 cells assessed as increase in SHP mRNA levels at 5 uM after 24 hrs by RT-qPCR method. The data set is classed as functional, cell-based. In short, it runs like this:
(§2)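 Stable HEK293 lines expressing Tet-inducible mouse SF-1 or empty vector were induced with 100 ng/mL Tet, with compound in DMSO added 16 h afterward. Cells were exposed to a dose series for 24 h. SHP mRNA was quantified by RT-qPCR relative to DMSO, with significance by p-value.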

The target is the same in data set [11]. Nature of the data set: Agonist activity at mouse SF-1 expressed in HEK293 cells assessed as increase in MeOx1 mRNA levels at 10 uM after 24 hrs by RT-qPCR method. The data set is classed as functional, cell-based. In short, it runs like this:
as §1

Data set [12] has the same target. Nature of the data set: Agonist activity at mouse SF-1 expressed in HEK293 cells assessed as increase in GOS2 mRNA levels at 10 uM after 24 hrs by RT-qPCR method. It is filed as functional, cell-based. In short, it runs like this:
as §1

For data set [13] the target is unchanged. As to the kind of experiment: Agonist activity at mouse SF-1 expressed in HEK293 cells assessed as increase in StAR mRNA levels at 10 uM after 24 hrs by RT-qPCR method. It is filed as functional, cell-based. In short, it runs like this: as §1
For data set [14] the target is unchanged. Nature of the data set: Displacement of dipalmitoyl phosphatidylinositol 4,5-bisphosphate from mouse SF-1 ligand binding domain at 1 uM after 16 hrs with Coomassie blue staining by PAGE method.
Data set [15] has the same target. As to the kind of experiment: Agonist activity at mouse SF-1 expressed in HEK293 cells assessed as increase in SHP mRNA levels after 24 hrs by RT-qPCR method. It is filed as functional, cell-based. In short, it runs like this:
as §2

For data set [16], the target named is Nuclear receptor subfamily 5 group A member 2 (Homo sapiens) (UniProt O00482). Nature of the data set: Agonist activity at human LRH-1 ligand binding domain at 100 uM with Coomassie blue staining by PAGE method.

Active and inactive are the calls of the source. No cut-off for these calls is given here.

The values that follow come from ChEMBL document CHEMBL1765026, “Small molecule agonists of the orphan nuclear receptors steroidogenic factor-1 (SF-1, NR5A1) and liver receptor homologue-1 (LRH-1, NR5A2)” (J Med Chem, 2011).

Nuclear receptor subfamily 5 group A member 2 (Homo sapiens), sequence (O00482 whole entry, the tested form may be a part): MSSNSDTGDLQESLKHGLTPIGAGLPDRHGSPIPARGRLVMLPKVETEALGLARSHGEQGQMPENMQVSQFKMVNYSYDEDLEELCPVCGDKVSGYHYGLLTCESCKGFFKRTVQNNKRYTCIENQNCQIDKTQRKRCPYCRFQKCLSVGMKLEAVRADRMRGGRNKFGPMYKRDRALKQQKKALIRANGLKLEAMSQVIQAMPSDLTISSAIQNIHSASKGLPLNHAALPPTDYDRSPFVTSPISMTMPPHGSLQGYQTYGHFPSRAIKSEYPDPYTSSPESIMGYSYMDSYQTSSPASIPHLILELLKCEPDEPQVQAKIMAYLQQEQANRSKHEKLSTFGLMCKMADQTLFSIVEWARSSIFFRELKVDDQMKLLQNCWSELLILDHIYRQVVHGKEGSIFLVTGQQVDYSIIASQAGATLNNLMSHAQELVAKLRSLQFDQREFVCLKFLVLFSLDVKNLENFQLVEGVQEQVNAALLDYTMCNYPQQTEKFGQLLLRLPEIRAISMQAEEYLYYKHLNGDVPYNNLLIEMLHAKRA
Steroidogenic factor 1 (Mus musculus), sequence (P33242 whole entry): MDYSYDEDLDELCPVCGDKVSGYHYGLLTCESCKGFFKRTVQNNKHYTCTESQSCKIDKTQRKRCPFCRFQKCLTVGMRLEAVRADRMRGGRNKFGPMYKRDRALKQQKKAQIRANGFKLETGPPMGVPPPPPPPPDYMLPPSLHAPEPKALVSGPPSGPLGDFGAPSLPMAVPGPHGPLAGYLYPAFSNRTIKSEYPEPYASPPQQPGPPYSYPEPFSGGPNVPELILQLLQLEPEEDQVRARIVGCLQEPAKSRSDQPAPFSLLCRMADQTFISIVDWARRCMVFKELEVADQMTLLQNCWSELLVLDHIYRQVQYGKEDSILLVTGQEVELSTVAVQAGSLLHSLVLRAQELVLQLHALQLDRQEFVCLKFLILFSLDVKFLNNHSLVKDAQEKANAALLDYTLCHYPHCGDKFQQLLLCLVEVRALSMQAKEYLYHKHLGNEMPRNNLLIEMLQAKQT
T1 sequence (Q13285 whole entry): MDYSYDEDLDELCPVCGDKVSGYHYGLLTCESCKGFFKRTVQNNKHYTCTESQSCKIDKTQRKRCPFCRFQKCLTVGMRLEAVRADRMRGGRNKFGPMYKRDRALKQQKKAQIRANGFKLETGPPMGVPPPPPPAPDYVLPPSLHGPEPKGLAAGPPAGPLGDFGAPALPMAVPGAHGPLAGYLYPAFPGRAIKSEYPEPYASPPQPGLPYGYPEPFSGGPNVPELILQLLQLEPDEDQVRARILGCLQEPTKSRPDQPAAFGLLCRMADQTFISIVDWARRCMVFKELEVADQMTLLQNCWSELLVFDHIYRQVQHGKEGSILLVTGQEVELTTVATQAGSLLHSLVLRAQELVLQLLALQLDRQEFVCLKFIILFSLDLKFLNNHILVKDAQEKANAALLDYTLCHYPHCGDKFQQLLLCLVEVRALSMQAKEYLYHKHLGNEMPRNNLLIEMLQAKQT

`CCCCCCC1=C(c2ccccc2)[C@]2(OC)CCC[C@@H]2C1` (racemic): the pEC50 result in data set [1] and in [2] was “inactive” in each case.

`C=C(c1ccccc1)[C@@]12CN(Cc3ccccc3)C[C@@H]1CC(CCCCCC)=C2c1ccccc1` (racemic): the solubility result in [3] was “soluble”. Further, in data set [2], the pEC50 entry was “inactive”.

As for `C=C(CCCCCCCC)[C@@]12CCC[C@@H]1CC(CCCCCC)=C2c1ccccc1` (racemic), the pEC50 result in data set [1] and in [2] was “inactive” throughout.

For the compound `C=C(c1ccc(C(C)(C)C)cc1)[C@@]12CCC[C@@H]1CC(CCCCCC)=C2c1ccccc1` (racemic), the pEC50 entry in [1] and in data set [2] was “inactive” each time.

Consider `CCCCCCC1=C(c2ccccc2)[C@]2(OCCC)CCC[C@@H]2C1` (racemic), for which the half-maximal effective concentration (EC50) in [4] was 0.2 µM. Moreover, in data set [5], the Ratio was 0.67.

Regarding `C=C(c1ccc(OC)cc1)[C@@]12CCC[C@@H]1CC(CCCCCC)=C2c1ccccc1` (racemic), the pEC50 entry in data set [1] and in [2] was “inactive” throughout.

Take `CCOC(=O)C(C)Oc1cccc2c(=O)n(CC(=O)Nc3ccc(OC)cc3)ccc12` (stereo not given): the outcome in [6] was Active.

With `C=C(c1ccccc1)[C@@]12C[C@H](OC(C)=O)C[C@@H]1CC(CCCCCC)=C2c1ccccc1` (racemic), the EC50 in data set [4] is 0.2 µM. Also, the Ratio in data set [5] turned out to be 0.34.

On to `C=C(CCCCCC)[C@@]12CCC[C@@H]1CC(CCCCCC)=C2c1ccccc1` (racemic), for which the pEC50 entry in data set [1] and in [2] was “inactive” each time.

On to `C=C(c1ccccc1)[C@@]12C[C@@H](OC(C)=O)C[C@@H]1CC(CCCCCC)=C2c1ccccc1` (racemic), for which the pEC50 entry in [1] and in data set [2] was “inactive” each time.

In the case of `C=C(c1ccccc1)[C@@]12CCC[C@@H]1CC(CCCCCC)=C2CCCCCC` (racemic), the pEC50 entry in data set [1] and in data set [2] was “inactive” each time.

Turning to `C=C(c1ccccc1)[C@@]12CCC[C@@H]1CC(CCCCCC)=C2CCCC` (racemic), the pEC50 entry in [1] is “inactive”.

Regarding `C=C(c1ccccc1)[C@@]12CCC[C@@H]1CC(CCCCCC)=C2c1ccc(CC)cc1` (racemic), the pEC50 result in data set [1] and in [2] was “inactive” each time.

`C=C(c1ccccc1)[C@@]12CCC[C@@H]1CC(CCCCCC)=C2CCCO` (racemic): the outcome in data set [7] and in [8] was inactive. Further, in data set [2], the pEC50 result is “inactive”.

For the compound `C=C(c1ccccc1)[C@@]12CCC[C@@H]1CC(CCCCCC)=C2C1CCCCC1` (racemic), the EC50 in data set [4] was 0.2 µM. In addition, in data set [5], the Ratio is 0.59.

Regarding `CCCCCCC1=C(c2ccccc2)[C@]2(OCC(C)CC)CCC[C@@H]2C1` (mixture of isomers), the EC50 in [4] was 0.2 µM. In addition, the Ratio in [5] was 0.56.

With `CCCCCCC1=C(c2ccccc2)[C@]2(OCCCCC)CCC[C@@H]2C1` (racemic), the pEC50 result in data set [1] was “inactive”.

In turn, `CCCCCCCOc1ccc(O)cc1` yielded a half-inhibitory concentration (IC50) in [9] of 7.3 µM.

As for `C=C(c1ccccc1)[C@@]12CCC[C@@H]1CC=C2c1ccccc1` (racemic), the pEC50 entry in data set [1] and in [2] was “inactive” throughout.

With `C=C(c1ccccc1)[C@@]12CC[C@@H](O)[C@@H]1CC(CCCCCC)=C2c1ccccc1` (racemic), the outcome in data set [10], in data set [7], in data set [11], in data set [12], in [13] and in data set [14] was Active. In data set [3], the solubility entry is “soluble”. Moreover, the Activity result in data set [15] is “Dose-dependent effect”.

`C=C(c1ccccc1)[C@@]12CCC[C@@H]1CC([Si](C)(C)c1ccccc1)=C2c1ccccc1` (racemic): the concentration giving a half-maximal response (EC50) in data set [4] was 0.0631 µM. The Ratio in data set [5] turned out to be 0.33.

Regarding `CCCCCCO[C@@]12CCC[C@@H]1CC(CCCCCC)=C2c1ccccc1` (racemic), the pEC50 entry in data set [1] and in data set [2] was “inactive” throughout.

With `C=C(CCCC)[C@@]12CCC[C@@H]1CC(CCCCCC)=C2c1ccccc1` (racemic), the result in data set [7] and in data set [8] was inactive. In data set [4], the 50% effective concentration (EC50) is 0.2 µM. Moreover, the Ratio in data set [5] worked out at 0.76.

Regarding `C=C(c1ccc(CC)cc1)[C@@]12CCC[C@@H]1CC(CCCCCC)=C2c1ccccc1` (racemic), the pEC50 result in [1] and in [2] was “inactive” throughout.

As for `C=C(c1ccc(-c2ccccc2)cc1)[C@@]12CCC[C@@H]1CC(CCCCCC)=C2c1ccccc1` (racemic), the pEC50 entry in [1] and in data set [2] was “inactive” each time.

As for `C=C(c1ccccc1)[C@@]12CCC[C@@H]1CC(CCCCCC)=C2CCC` (racemic), the pEC50 entry in data set [1] is “inactive”.

As for `C=C(c1ccccc1)[C@@]12CN(C)C[C@@H]1CC(CCCCCC)=C2c1ccccc1` (racemic), the outcome in data set [7], in data set [11], in data set [12], in data set [13], in data set [14] and in data set [16] was Active. Further, in data set [3], the solubility result is listed as “soluble”.

Turning to `C=C(c1ccc(CCCC)cc1)[C@@]12CCC[C@@H]1CC(CCCCCC)=C2c1ccccc1` (racemic), the pEC50 result in data set [2] was “inactive”.

Turning to `CCCCCCC1=C(c2ccccc2)[C@]2(OCc3ccccc3)CCC[C@@H]2C1` (racemic), the pEC50 result in data set [2] was “inactive”.
